From ChEMBL document CHEMBL1773067
pIC50, pKi: −log10 of the molar value. Active and inactive are the calls of the source. The rule behind the calls is not given here.

Key:
[1] = biological target: T1, Phosphotyrosine-protein phosphatase PTPB (Mycobacterium tuberculosis) (UniProt P96830); experiment: Inhibition of Mycobacterium tuberculosis N-terminal His6-tagged PTPB at 20 uM using pNPP as substrate
T1 sequence (whole entry): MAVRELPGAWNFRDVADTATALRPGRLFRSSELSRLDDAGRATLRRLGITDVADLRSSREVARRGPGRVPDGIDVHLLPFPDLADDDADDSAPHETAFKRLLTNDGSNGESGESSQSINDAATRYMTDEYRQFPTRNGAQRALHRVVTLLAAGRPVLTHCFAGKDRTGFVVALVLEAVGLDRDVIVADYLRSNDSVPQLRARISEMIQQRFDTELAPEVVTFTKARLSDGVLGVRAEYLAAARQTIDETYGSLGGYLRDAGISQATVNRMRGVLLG

[2] = biological target: T1, Phosphotyrosine-protein phosphatase PTPB (Mycobacterium tuberculosis); experiment: Inhibition of Mycobacterium tuberculosis PTPB expressed in mouse RAW 264.7 cells assessed as restoration of IFN gamma-induced ERK1/ERK2 phosphorylation at 15 uM after 30 mins by Western blotting; assay type: cell-based
Outline: (§1)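 RAW 264.7 macrophages (DMEM, 10% FBS, 37°C, 5% CO₂) stably expressing HA-tagged mPTPB (electroporation, G418 0.5 mg/ml selection 2 weeks). Cells at 80% confluency lysed in Triton X-100 buffer with phosphatase/protease inhibitors; pERK1/2 detected by western blot.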

[3] = biological target: T2, Phosphotyrosine-protein phosphatase PTPB (Mycobacterium tuberculosis, UniProt P96830); experiment: Inhibition of Mycobacterium tuberculosis N-terminal His6-tagged PTPB
T2 sequence (P96830 whole entry): T1 sequence (whole entry)

[4] = biological target: T2, Phosphotyrosine-protein phosphatase PTPB; experiment: Inhibition of Mycobacterium tuberculosis N-terminal His6-tagged PTPB preincubated with compound for 30 mins before pNPP substrate addition by microplate spectrophotometer analysis
[5] = biological target: T2, Phosphotyrosine-protein phosphatase PTPB; experiment: Competitive inhibition of Mycobacterium tuberculosis N-terminal His6-tagged PTPB assessed as production of p-nitrophenol from pNPP substrate by Lineweaver-Burk plot analysis
[6] = biological target: T1, Phosphotyrosine-protein phosphatase PTPB (Mycobacterium tuberculosis); experiment: Inhibition of Mycobacterium tuberculosis PTPB expressed in mouse RAW 264.7 cells assessed as restoration of IFN gamma-induced ERK1/ERK2 phosphorylation after 30 mins by Western blotting; assay type: cell-based; outline: as §1
[7] = tested on: Mycobacterium tuberculosis; experiment: Potentiation of IFN-gamma-induced antimycobacterial activity against Mycobacterium tuberculosis Erdman ATCC 35801 infected in mouse J774A.1 cells assessed as decrease in bacterial load at 10 uM after 7 days; assay type: functional, organism-based
Outline: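 J774A.1 macrophages on cover slips infected 1 h at 37°C with M. tuberculosis Erdman (1-3 x10⁵ CFU/ml), rinsed, 16 h at 37°C/5% CO₂, then compound 10 µM with amikacin and IFN-γ 50 U/mL; triplicates. After 7 days cells lysed with 0.25% SDS, dilutions plated on 7H11 agar, colonies counted after 2-3 weeks.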

[8] = tested on: Mycobacterium tuberculosis; experiment: Antimycobacterial activity against Mycobacterium tuberculosis Erdman ATCC 35801 after 7 days by microplate alamar blue assay; assay type: functional; details: Erdman ATCC 35801, 168 h
Outline: (§2)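 MABA read-out after 7 day incubation in Middlebrook 7H12 medium against replicating M. tuberculosis cultures.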

J774.A1 = experiment: Cytotoxicity at mouse J774A1 cells up to 100 uM after 72 hrs by MTS assay; assay type: cell-based; details: j774.a1, 72 h
Outline: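 J774A.1 cells exposed 72 h; viability from MTS conversion to formazan.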

[9] = biological target: T2, Phosphotyrosine-protein phosphatase PTPB; experiment: Inhibition of Mycobacterium tuberculosis PTPB expressed in Escherichia coli after 5 mins by microplate spectrophotometer analysis
[10] = tested on: Mycobacterium tuberculosis; experiment: Antimycobacterial activity against Mycobacterium tuberculosis H37Rv after 7 days by microplate alamar blue assay; assay type: functional; details: 168 h; outline: as §2
[11] = biological target: T1, Phosphotyrosine-protein phosphatase PTPB (Mycobacterium tuberculosis); experiment: Inhibition of Mycobacterium tuberculosis PTPB expressed in mouse RAW 264.7 cells assessed as restoration of IFN gamma-induced ERK1/ERK2 phosphorylation at 10 uM after 30 mins by Western blotting; assay type: cell-based; outline: as §1
[12] = biological target: T1, Phosphotyrosine-protein phosphatase PTPB (Mycobacterium tuberculosis); details: RAW, 5 to 10 uM
[13] = biological target: T2, Phosphotyrosine-protein phosphatase PTPB; experiment: Non-competitive inhibition of Mycobacterium tuberculosis N-terminal His6-tagged PTPB assessed as production of p-nitrophenol from pNPP substrate by Lineweaver-Burk plot analysis

SMILES | inhibition [1] | pIC50 [3] | pIC50 [4] | further results
Cc1ccccc1NS(=O)(=O)c1ccc2c3c(cccc13)C(=O)N2 | inactive |  |  | 
CC(NC(=O)C(=O)NCc1ccco1)C(c1cccs1)N1CCN(C)CC1 (configuration not stated) | inactive |  |  | 
O=C1Nc2ccc(S(=O)(=O)N(CCO)CCO)c3cccc1c23 | inactive |  |  | 
O=C1Nc2ccc(S(=O)(=O)NCc3ccccc3)c3cccc1c23 | inactive |  |  | 
COc1ccc(N2CCN(C(c3cccs3)C(C)NC(=O)C(=O)N3CCCC3)CC2)cc1 (configuration not stated) | inactive |  |  | 
O=C1Nc2ccc(S(=O)(=O)NCCO)c3cccc1c23 | inactive |  |  | 
COc1ccc(N2CCN(C(c3cccs3)C(C)NC(=O)C(=O)N3CCCCC3)CC2)cc1 (configuration not stated) | inactive |  |  | inhibition [2]: inactive
CCCCCCCOC(=O)c1c(C)oc2ccc(NS(=O)(=O)c3ccc4c5c(cccc35)C(=O)N4)cc12 |  | 4.71 | 4.64 | 
COc1ccccc1CNC(=O)C(=O)NC(C)C(c1cccs1)N1CCN(c2ccc(F)cc2)CC1 (configuration not stated) |  | 4.94 | 4.80 | 
COc1ccc(N2CCN(C(c3cccs3)C(C)NC(=O)C(=O)NCc3ccco3)CC2)cc1 (configuration not stated) |  | 5.32 | 5.20 | pKi [5]: 5.49; inhibition [6]: Dose-dependent effect; Activity [7]: Active; MIC [8]: > 100 µM; Activity (J774.A1): Non-toxic; pIC50 [9]: 5.25; MIC [10]: > 100 µM
NS(=O)(=O)c1ccc2c3c(cccc13)C(=O)N2 | inactive |  |  | inhibition [11]: inactive
CC(NC(=O)C(=O)N1CCCCC1)C(c1cccs1)N1CCN(c2ccc(F)cc2)CC1 (configuration not stated) | inactive |  |  | 
CNS(=O)(=O)c1ccc2c3c(cccc13)C(=O)N2 | inactive |  |  | 
CCCCc1ccc(NS(=O)(=O)c2ccc3c4c(cccc24)C(=O)N3)cc1 |  | 5.92 | 5.85 | Activity [7]: Active; MIC [8]: > 100 µM; Activity (J774.A1): Non-toxic; inhibition [12]: Active; pIC50 [9]: 5.89; MIC [10]: > 100 µM; pKi [13]: 5.96
Cc1oc2ccc(NS(=O)(=O)c3ccc4c5c(cccc35)C(=O)N4)cc2c1C(=O)OC(C)C | inactive |  |  | 
CC(NC(=O)C(=O)NCc1ccc2c(c1)OCO2)C(c1cccs1)N1CCN(c2ccccc2)CC1 (configuration not stated) |  | 4.52 | 4.60 | 
O=C1Nc2ccc(S(=O)(=O)Nc3cc(Cl)c(O)c4ccccc34)c3cccc1c23 |  | 4.81 | 4.89 | 
Cc1cccc(NS(=O)(=O)c2ccc3c4c(cccc24)C(=O)N3)c1C | inactive |  |  | 
CCCCCOC(=O)c1c(C)oc2ccc(NS(=O)(=O)c3ccc4c5c(cccc35)C(=O)N4)cc12 |  | 4.68 | 4.68 | 
CCN1CCN(C(c2cccs2)C(C)NC(=O)C(=O)NCCc2c[nH]c3ccccc23)CC1 (configuration not stated) | inactive |  |  | 
CC(NC(=O)C(=O)N1CCCCC1)C(c1cccs1)N1CCN(C)CC1 (configuration not stated) | inactive |  |  | 
O=C1Nc2ccc(S(=O)(=O)Nc3ccc4oc5c(c4c3)CCCC5)c3cccc1c23 |  | 4.99 | 4.97 | 
O=C1Nc2ccc(S(=O)(=O)N3CCOCC3)c3cccc1c23 | inactive |  |  | 
CC(NC(=O)C(=O)N1CCCCC1)C(c1cccs1)N1CCN(c2ccccc2)CC1 (configuration not stated) | inactive |  |  | 
CC(NS(=O)(=O)c1ccc2c3c(cccc13)C(=O)N2)C1C2CC3CC(C2)CC1C3 (configuration not stated) | inactive |  |  | 
CCN1CCN(C(c2cccs2)C(C)NC(=O)C(=O)N2CCOCC2)CC1 (configuration not stated) | inactive |  |  | 
CC(NC(=O)C(=O)NCCc1c[nH]c2ccccc12)C(c1cccs1)N1CCN(c2ccc(F)cc2)CC1 (configuration not stated) |  | 4.92 | 4.76 | 
CC(NC(=O)C(=O)NCc1cccnc1)C(c1cccs1)N1CCN(c2ccc(F)cc2)CC1 (configuration not stated) |  | 5.04 | 4.85 | pKi [5]: 5.40; inhibition [6]: Dose-dependent effect; pIC50 [9]: 4.94
